Source: PubChem BioAssay
An excerpt weighted towards active compounds, which were near 12% of everything screened.
bCat nuc transl = modulators of beta-catenin nuclear translocation, primary screen, imaging, HeLa cells, immunofluorescence, high-content | nuclear translocation activity, % at 5 µM | 190,000 tested, 0.3% active;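 active = nuclear translocation activity above 50% at 5 µM, with a well cell count of 50 or more; inconclusive = wells under 50 cells across six images, flagged as toxic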;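 note: per-cell ratio of nuclear to cytoplasmic median beta-catenin stain intensity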
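test system = HeLa cells, endogenous beta-catenin | dosing = single 5 µM dose plus 0.02–20 µM confirmation series | times = compound treatment 24 h, 37°C, 5% CO2 | technique = beta-catenin immunofluorescence imaging with DAPI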
L major viab = Leishmania major promastigote growth inhibition, primary screen. Leishmania major promastigotes, resazurin fluorescence viability. inhibition, % at 10 µM. 200,000 tested, 9% active; in the data active = inhibition above about 50%;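 note: promastigotes grown with compound for 44 hours at 28 °C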
Autophagy HCS = autophagy modulators in MEF cells, primary screen, imaging, high-content, MEF GFP-LC3. calls only at 10 µM (by protocol). AID 463193, 2010. 190,000 tested, 0.98% active. MEF GFP-LC3 puncta imaging; test concentration mostly 10 µM;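 active = percentage of spot-positive cells more than 3 SD above its plate mean, without a fluorescence outlier flag or 80% toxicity; inconclusive = no clear call, values can overlap the other calls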
Dynein transport = inhibitors of GR-EGFP nuclear translocation, primary screen, dynein cargo transport inhibitor project, imaging, high-content, 3617.4 mouse cells; test concentration mostly 20 µM; stimulated with dexamethasone, 1 µM; active compounds read low; z-score, hits read low; 220,000 tested, 0.47% active;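 active = plate z-score of nuclear minus cytoplasmic receptor signal below a set negative limit, without overly bright fluorescence or cell loss, cut at about -3.5 in these data, passing the limit was not always enough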;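 note: z-score of nuclear minus cytoplasmic ring GR-EGFP intensity difference per well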
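Buffer or medium: tetracycline-free induction medium containing charcoal-stripped FBS / Reagent: dexamethasone agonist, 1.0 µM final, for 30 min / Technique: automated 10x imaging of fixed Hoechst-stained cells / Times: induction 48 h, compound 1 h, agonist 30 min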
MT stabilize HCS = microtubule stabilizers in HeLa cells, primary screen, imaging, high-content imaging; 200,000 tested, 0.83% active; AID 2205, 2009; % tubulin-high responders, % at 10 µM; HeLa tubulin immunostaining HCS, 24 h; share of cells brighter than vehicle mean+2SD;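 active = plate Z-score above 3 for both tubulin-high and condensed-nucleus cell shares, with cell loss under 80%, at 10 µM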;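 note: anti alpha tubulin signal scored within the nucleus-defined area of each cell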
CHOP inhibitor = inhibitors of CHOP promoter induction, primary screen, cell-based, unfolded protein response, luciferase reporter; CHO-K1 CHOP-promoter luciferase, tunicamycin-induced, 15-18 h; inhibition, % at 10 µM; 220,000 tested, 3.8% active;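 active = compounds that reduced the stress-induced luciferase reporter signal by more than about 70% of percent inhibition, limit read from the data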
Numbers stand for hits; i = inactive; ? = inconclusive; nt = no result shown; + = active, no number.

SMILES | bCat nuc transl | L major viab | Autophagy HCS | Dynein transport | MT stabilize HCS | CHOP inhibitor
COc1cccc(/C=N/NC(=O)C(=O)Nc2ccccc2OC(F)(F)C(F)F)c1O | i | 97.1 | i | i | i | 78.1
Cc1ccc2nc(NC(=O)COC(=O)CSc3nc(C)cc(C)n3)sc2c1 | i | i | i | i | i | i
COC(=O)C1CSC(c2ccc(Cl)cc2)N1C(=O)c1ccccc1 (centres undefined) | i | i | i | i | i | i
CCN(CC)S(=O)(=O)c1ccc(NC(=O)c2cc(-c3ccccc3)nc3ccccc23)cc1 | i | i | i | i | i | i
CC(C)[C@H](NS(=O)(=O)c1ccc2c(c1)OCCO2)C(=O)OCC(=O)Nc1ccccc1Cl | i | 66.2 | i | i | i | i
CCN1C(=O)c2cccc3c(NC(=O)c4ccc(OC)c(OC)c4)ccc1c23 | i | 100 | nt | i | i | i
CCOC(=O)c1c(C)[nH]c(N=Nc2ccccc2)c1C | i | i | i | i | i | i
CCc1cccc(NC(=O)CCS(=O)(=O)c2cccc3nonc23)c1 | i | i | i | i | i | 83
CCn1cc([N+](=O)[O-])c(C(=O)N2N=C(c3cccc4ccccc34)CC2c2ccccc2O)n1 (centres undefined) | i | 74 | i | i | i | i
Cc1ccc(NC(=O)CSCC(=O)N2c3ccccc3CCc3ccccc32)cc1 | i | 67 | i | i | i | i
CCn1c(=O)cc(SCC(=O)NCCCN2CCN(c3ccccc3F)CC2)c2ccccc21 | i | i | + | i | i | i
COc1ccc(N=C2C(=O)Nc3ccccc32)cc1 | i | 100 | i | i | i | i
CCCc1nc2sc3c(=O)n(N)cnc3c2c2c1CCCC2 | i | i | i | i | i | 74
O=C(NCc1ccccc1)c1ccc(CN(c2ccccn2)S(=O)(=O)c2ccccc2)cc1 | i | i | i | i | i | i
Cc1nnsc1C(=O)Nc1cc(Cl)ccc1Cl | i | i | i | i | i | i
Cc1ccc(-c2cccc(CN3CCN(C4CCN(C(C)C)CC4)C(CCO)C3)c2)o1 (centres undefined) | i | 51.9 | i | i | i | i
CC(NC(=O)c1ccccc1)c1nc2ccccc2n1Cc1ccccc1F (centres undefined) | i | 53 | i | i | i | i
O=C(Nc1ccc2c(c1)OCO2)C1CCN(S(=O)(=O)c2cccs2)CC1 | i | i | i | i | i | i
Cc1ccccc1CSc1nc2[nH]ncc2c(=O)[nH]1 | i | i | i | i | i | i
NC(=O)c1cc(-c2ccccc2)nc(N2CCOCC2)n1 | i | i | i | i | i | i
CN1CCCN(Cc2ccccc2C(F)(F)F)CC1 | i | i | i | i | i | i
C=CCC(=O)OCC(=O)Nc1ccc(Oc2ccccc2)cc1 | i | 97 | i | i | i | nt
COc1cccc(NC(=O)CCc2nc(-c3ccccc3F)no2)c1 | i | i | i | i | i | i
CC1(C)CN2C(=O)c3ccccc3C2(C)S1 (centres undefined) | i | i | i | i | i | i
CC(C)N(Cc1nc(-c2ccccc2)no1)C(=O)COc1ccccc1 | nt | i | i | i | i | i
SMILES | bCat nuc transl | L major viab | Autophagy HCS | Dynein transport | MT stabilize HCS | CHOP inhibitor
COc1ccc(S(=O)(=O)N2CCCCC2)cc1NC(=O)CN(C)C1CCCCC1 | i | i | i | i | i | i
COc1cccc(C(=O)/C(C#N)=N/Nc2cccc(-c3ccnc(C)n3)c2)c1 | i | nt | nt | i | nt | i
CNc1nc(SC)n(C)c(=O)c1N=O | i | nt | nt | i | nt | i
O=C(CSC(=S)N1CCCC1)c1cc(Br)cc(Br)c1O | i | 95.2 | i | i | i | i
NCCOc1ccccc1-c1ccccc1 | i | i | i | i | i | i
COc1ccccc1NS(=O)(=O)c1ccc(C)c(C(=O)NCC2CCCO2)c1 (centres undefined) | i | i | i | i | i | i
Cc1ccc2oc(=O)cc(/C=C/c3ccccc3)c2c1 | i | i | i | i | i | 76
CCc1nnc2n1N=C(c1ccc(-c3cc(Cl)ccc3Cl)o1)CS2 | i | i | + | i | i | i
CCCCNC(=S)Nc1ccc(C(F)(F)F)cc1 | i | i | i | i | i | i
